# According to ChEMBL document CHEMBL5661979, “Pharmacological inhibition of BMK1 suppresses tumor growth through promyelocytic leukemia protein” (Cancer Cell, 2010):
# Experiments:
# Assay type in all cases: subcellular
# [1] = target: T1, Phosphorylase b kinase gamma catalytic chain, liver/testis isoform (Homo sapiens) (UniProt P15735); assay: Inhibition of PHKg2 in human HeLa cells lysate at 50 uM pre incubated for 15 mins followed by ATP acyl phosphate probe addition and measured after 10 mins by LC-MS/MS analysis relative to control; conditions: time 25.0 min
# T1 sequence (whole entry): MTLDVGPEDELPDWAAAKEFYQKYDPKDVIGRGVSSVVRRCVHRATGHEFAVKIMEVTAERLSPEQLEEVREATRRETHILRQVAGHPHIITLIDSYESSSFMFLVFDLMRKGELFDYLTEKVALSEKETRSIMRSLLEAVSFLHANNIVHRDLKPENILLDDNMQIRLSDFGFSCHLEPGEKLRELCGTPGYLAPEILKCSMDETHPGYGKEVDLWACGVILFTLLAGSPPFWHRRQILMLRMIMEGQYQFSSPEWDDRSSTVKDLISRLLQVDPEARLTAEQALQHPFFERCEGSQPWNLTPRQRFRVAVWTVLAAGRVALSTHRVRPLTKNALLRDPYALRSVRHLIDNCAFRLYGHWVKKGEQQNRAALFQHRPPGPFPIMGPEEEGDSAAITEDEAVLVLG
# [2] = target: PKC alpha and beta-2 (Homo sapiens, UniProt P17252+P05771); assay: Inhibition of PKCalpha/beta in human HeLa cells lysate pre incubated for 15 mins followed by ATP acyl phosphate probe addition and measured after 10 mins by LC-MS/MS analysis
# [3] = target: Serine/threonine-protein kinase 10 (Homo sapiens, UniProt O94804); assay: Inhibition of LOK in human HeLa cells lysate pre incubated for 15 mins followed by ATP acyl phosphate probe addition and measured after 10 mins by LC-MS/MS analysis
# Chain of Serine/threonine-protein kinase 10 (O94804 whole entry, the tested form may be a part): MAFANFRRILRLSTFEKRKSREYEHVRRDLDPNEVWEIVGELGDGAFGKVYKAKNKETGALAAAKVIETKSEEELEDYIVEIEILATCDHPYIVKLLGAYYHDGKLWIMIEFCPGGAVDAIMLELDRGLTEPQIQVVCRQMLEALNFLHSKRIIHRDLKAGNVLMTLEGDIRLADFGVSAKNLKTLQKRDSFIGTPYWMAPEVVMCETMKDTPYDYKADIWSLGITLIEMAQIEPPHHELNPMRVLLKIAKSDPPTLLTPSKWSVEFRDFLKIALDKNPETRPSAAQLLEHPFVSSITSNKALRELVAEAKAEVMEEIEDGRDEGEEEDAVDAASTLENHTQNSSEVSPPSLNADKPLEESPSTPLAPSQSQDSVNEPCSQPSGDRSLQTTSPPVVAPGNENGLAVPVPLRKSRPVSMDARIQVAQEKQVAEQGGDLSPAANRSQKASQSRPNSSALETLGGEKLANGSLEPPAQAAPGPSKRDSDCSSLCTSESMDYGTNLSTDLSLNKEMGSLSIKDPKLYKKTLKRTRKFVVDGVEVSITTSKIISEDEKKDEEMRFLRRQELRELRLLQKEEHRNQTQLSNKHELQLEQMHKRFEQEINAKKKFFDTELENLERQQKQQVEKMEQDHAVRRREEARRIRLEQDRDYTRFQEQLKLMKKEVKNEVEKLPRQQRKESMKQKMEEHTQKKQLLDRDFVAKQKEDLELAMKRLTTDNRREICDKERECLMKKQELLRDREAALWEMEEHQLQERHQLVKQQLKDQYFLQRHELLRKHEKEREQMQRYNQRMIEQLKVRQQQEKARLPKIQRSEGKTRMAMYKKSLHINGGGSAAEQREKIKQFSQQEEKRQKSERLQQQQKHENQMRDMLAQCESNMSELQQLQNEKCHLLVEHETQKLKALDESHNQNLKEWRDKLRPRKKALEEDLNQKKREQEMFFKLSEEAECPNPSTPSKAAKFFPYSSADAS
# [4] = target: Tyrosine-protein kinase JAK1 (Homo sapiens, UniProt P23458); assay: Inhibition of JAK1 domain 2 in human HeLa cells lysate pre incubated for 15 mins followed by ATP acyl phosphate probe addition and measured after 10 mins by LC-MS/MS analysis
# [5] = target: T2, Serine/threonine-protein kinase 3 (Homo sapiens) (UniProt Q13188); assay: Inhibition of MST2 in human HeLa cells lysate at 50 uM pre incubated for 15 mins followed by ADP acyl phosphate probe addition and measured after 10 mins by LC-MS/MS analysis relative to control; conditions: time 25.0 min
# T2 sequence (whole entry): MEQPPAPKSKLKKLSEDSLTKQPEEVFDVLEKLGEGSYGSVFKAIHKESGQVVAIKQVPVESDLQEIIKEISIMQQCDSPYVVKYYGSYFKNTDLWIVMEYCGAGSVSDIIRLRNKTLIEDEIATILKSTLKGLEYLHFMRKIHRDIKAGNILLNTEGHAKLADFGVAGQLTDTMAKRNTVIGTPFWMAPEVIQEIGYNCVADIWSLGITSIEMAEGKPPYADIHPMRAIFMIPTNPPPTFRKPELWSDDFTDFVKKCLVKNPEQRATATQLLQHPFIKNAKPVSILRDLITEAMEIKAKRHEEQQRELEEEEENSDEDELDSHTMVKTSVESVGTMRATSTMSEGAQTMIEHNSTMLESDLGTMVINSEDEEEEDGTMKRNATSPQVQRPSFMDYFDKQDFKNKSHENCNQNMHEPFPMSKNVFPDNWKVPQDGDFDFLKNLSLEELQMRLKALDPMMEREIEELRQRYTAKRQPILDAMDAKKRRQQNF
# [6] = target: T3, Serine/threonine-protein kinase Sgk3 (Homo sapiens) (UniProt Q96BR1); assay: Inhibition of SGK3 in human HeLa cells lysate at 10 uM pre incubated for 15 mins followed by ADP acyl phosphate probe addition and measured after 10 mins by LC-MS/MS analysis relative to control; conditions: time 25.0 min
# T3 sequence (whole entry): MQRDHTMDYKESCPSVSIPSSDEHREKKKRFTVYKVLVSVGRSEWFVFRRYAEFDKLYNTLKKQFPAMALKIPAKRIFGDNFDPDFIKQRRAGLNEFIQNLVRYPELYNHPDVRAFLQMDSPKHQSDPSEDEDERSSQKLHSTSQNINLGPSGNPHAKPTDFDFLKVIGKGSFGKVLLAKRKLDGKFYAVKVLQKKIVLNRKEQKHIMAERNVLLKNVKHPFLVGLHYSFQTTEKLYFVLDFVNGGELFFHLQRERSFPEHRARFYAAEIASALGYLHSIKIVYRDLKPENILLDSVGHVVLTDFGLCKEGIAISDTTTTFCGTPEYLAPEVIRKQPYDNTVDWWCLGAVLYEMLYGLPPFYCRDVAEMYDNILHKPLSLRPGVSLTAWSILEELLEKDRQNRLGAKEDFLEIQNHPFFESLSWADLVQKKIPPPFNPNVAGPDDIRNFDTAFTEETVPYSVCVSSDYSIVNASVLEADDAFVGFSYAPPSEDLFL
# [7] = target: Tyrosine-protein kinase ABL (Homo sapiens, UniProt P00519+P42684); assay: Inhibition of ABL1/2 in human HeLa cells lysate at 50 uM pre incubated for 15 mins followed by ATP acyl phosphate probe addition and measured after 10 mins by LC-MS/MS analysis relative to control; conditions: time 25.0 min
# Chain of Tyrosine-protein kinase ABL (P00519 whole entry, looked up, the tested form may be a part): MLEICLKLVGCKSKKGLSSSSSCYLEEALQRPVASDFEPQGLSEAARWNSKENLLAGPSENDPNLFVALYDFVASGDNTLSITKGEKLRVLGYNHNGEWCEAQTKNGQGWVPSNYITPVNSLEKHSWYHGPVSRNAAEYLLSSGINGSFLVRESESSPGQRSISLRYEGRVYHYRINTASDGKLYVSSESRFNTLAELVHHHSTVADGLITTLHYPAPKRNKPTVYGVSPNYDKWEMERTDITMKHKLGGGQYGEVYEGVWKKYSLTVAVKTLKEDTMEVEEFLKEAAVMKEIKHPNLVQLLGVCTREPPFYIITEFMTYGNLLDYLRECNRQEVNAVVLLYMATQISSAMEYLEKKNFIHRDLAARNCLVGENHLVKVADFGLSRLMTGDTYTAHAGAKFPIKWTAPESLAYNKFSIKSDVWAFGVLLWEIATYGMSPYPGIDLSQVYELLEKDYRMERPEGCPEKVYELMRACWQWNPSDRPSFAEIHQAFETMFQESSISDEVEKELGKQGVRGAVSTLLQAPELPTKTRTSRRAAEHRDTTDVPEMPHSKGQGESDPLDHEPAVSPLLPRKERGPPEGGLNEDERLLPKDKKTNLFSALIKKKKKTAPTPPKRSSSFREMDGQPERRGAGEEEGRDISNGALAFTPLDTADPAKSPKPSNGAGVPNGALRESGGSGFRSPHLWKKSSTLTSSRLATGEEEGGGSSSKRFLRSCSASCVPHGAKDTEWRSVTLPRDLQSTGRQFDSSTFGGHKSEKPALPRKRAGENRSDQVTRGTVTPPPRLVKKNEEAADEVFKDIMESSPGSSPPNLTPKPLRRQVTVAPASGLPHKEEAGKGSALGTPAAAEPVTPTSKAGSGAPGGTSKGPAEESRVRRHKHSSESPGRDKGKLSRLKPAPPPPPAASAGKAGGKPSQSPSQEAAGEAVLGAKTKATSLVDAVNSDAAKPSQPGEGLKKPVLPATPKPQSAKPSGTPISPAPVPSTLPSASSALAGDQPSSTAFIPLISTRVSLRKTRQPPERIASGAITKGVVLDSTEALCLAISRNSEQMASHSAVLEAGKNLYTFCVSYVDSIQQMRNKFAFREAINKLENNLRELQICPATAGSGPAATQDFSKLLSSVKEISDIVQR
# Chain of Tyrosine-protein kinase ABL (P42684 whole entry, looked up, the tested form may be a part): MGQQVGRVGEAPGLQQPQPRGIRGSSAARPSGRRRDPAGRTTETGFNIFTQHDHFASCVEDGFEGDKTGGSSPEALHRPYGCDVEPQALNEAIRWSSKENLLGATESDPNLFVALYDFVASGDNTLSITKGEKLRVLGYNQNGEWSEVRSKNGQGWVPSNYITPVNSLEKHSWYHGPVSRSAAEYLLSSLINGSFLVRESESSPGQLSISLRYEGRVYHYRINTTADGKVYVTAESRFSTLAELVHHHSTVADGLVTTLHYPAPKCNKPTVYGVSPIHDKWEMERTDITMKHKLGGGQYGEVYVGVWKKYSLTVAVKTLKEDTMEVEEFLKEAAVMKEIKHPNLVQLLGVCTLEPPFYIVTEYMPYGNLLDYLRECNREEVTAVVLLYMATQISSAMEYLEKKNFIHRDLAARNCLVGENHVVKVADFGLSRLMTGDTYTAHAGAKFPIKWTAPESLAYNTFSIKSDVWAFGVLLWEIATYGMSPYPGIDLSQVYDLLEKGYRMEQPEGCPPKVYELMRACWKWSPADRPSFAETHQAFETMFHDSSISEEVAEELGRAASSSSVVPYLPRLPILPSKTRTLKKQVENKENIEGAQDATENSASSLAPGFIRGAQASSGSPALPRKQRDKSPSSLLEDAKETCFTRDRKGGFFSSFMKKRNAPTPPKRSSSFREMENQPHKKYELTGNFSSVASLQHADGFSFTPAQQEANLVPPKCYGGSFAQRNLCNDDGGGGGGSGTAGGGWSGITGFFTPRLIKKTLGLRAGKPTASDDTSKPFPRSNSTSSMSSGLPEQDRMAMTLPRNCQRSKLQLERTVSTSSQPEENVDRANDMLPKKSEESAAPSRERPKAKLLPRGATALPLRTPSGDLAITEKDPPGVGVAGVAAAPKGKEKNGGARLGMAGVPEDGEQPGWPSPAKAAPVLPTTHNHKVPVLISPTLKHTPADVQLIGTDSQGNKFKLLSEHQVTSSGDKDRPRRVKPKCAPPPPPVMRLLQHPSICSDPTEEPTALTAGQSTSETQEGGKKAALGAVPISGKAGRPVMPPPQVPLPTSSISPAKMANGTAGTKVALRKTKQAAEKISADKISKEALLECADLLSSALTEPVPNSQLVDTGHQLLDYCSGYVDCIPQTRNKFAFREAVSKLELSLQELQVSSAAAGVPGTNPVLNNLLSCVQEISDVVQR
# Method in brief: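 HeLa cell lysates (5 mg/mL total protein) were preincubated with inhibitor at 0, 0.8, 2, 10 or 50 μM for 15 min. ATP or ADP acylphosphate probe was then added (5 μM final) for 10 min, and reactions were stopped with urea. Up to four fragment ions per kinase probe-peptide were quantified by targeted MS. % inhibition was taken relative to untreated lysate. Run in duplicate.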
# [8] = target: T4, Interleukin-1 receptor-associated kinase 1 (Homo sapiens, UniProt P51617); assay: Inhibition of IRAK1 in human HeLa cells lysate at 2 uM pre incubated for 15 mins followed by ATP acyl phosphate probe addition and measured after 10 mins by LC-MS/MS analysis relative to control; conditions: time 25.0 min
# T4 sequence (P51617 whole entry, looked up): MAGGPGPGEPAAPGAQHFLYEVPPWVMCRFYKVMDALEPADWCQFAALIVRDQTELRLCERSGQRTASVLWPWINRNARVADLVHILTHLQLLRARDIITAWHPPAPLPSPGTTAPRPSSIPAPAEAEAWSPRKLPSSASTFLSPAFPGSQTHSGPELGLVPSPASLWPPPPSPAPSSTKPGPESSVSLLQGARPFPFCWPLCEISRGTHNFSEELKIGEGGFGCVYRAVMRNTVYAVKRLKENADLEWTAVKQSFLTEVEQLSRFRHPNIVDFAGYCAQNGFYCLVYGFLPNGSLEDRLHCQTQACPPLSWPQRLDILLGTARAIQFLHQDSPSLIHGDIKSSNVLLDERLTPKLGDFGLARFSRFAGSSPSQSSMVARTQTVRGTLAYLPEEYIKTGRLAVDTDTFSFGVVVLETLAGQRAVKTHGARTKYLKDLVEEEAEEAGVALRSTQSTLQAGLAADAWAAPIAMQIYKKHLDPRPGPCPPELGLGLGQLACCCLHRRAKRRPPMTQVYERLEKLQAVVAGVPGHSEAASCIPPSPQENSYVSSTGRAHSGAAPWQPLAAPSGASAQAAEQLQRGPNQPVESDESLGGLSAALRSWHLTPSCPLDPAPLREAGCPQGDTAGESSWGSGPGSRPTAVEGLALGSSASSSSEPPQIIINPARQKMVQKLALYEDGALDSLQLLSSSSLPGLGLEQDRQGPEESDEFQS
# [9] = target: T4, Interleukin-1 receptor-associated kinase 1; assay: Inhibition of IRAK1 in human HeLa cells lysate at 10 uM pre incubated for 15 mins followed by ATP acyl phosphate probe addition and measured after 10 mins by LC-MS/MS analysis relative to control; conditions: time 25.0 min
# [10] = target: Calcium/calmodulin-dependent protein kinase type II subunit delta (Homo sapiens, UniProt Q13557); assay: Inhibition of CAMK2d in human HeLa cells lysate pre incubated for 15 mins followed by ATP acyl phosphate probe addition and measured after 10 mins by LC-MS/MS analysis
# Method in brief: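 KiNativ-type profiling in HeLa lysate (5 mg/mL total protein). Lysate preincubated 15 min with inhibitor at 50, 10, 2, 0.8 or 0 μM, then ATP or ADP acylphosphate probe added (5 μM final) for 10 min. Reaction stopped with urea and analysed by targeted MS, using up to four fragment ions per kinase peptide-probe conjugate. % inhibition calculated against untreated lysate. Duplicate reactions.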
# [11] = target: Focal adhesion kinase 1 (Homo sapiens, UniProt Q05397); assay: Inhibition of FAK in human HeLa cells lysate pre incubated for 15 mins followed by ADP acyl phosphate probe addition and measured after 10 mins by LC-MS/MS analysis
# Chain of Focal adhesion kinase 1 (Q05397 whole entry): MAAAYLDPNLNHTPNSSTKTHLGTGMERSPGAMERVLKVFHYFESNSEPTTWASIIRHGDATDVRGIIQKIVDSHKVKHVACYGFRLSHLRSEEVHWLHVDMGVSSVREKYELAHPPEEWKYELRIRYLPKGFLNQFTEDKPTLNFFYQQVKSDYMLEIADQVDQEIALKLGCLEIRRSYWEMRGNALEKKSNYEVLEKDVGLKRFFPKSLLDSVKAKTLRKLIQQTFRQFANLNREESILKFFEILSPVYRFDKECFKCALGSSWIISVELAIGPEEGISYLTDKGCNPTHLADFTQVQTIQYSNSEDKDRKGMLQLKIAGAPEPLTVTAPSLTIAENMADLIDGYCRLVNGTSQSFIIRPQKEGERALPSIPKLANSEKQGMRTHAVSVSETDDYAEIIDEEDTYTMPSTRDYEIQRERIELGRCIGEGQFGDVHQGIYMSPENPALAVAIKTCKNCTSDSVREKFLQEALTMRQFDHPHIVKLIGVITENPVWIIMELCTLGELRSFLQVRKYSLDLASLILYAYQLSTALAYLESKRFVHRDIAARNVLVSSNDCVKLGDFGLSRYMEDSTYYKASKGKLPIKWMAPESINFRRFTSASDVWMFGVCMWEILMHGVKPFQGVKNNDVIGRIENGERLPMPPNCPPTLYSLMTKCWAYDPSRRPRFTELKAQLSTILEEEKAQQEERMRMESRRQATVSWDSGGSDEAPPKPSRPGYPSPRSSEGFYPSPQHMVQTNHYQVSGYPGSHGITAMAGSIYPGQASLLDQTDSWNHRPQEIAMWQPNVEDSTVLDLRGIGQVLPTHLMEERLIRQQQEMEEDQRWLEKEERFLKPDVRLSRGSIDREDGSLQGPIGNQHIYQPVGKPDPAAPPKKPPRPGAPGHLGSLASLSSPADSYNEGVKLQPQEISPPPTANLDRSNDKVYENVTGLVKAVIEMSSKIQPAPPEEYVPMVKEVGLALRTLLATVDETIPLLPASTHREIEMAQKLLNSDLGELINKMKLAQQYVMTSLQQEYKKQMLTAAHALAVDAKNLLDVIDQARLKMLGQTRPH
# [12] = target: DNA-dependent protein kinase catalytic subunit (Homo sapiens, UniProt P78527); assay: Inhibition of PRKDC in human HeLa cells lysate pre incubated for 15 mins followed by ATP acyl phosphate probe addition and measured after 10 mins by LC-MS/MS analysis
structure (smiles),measurement,setting,value
CCOc1cc(N2CCC(O)CC2)ccc1Nc1ncc2c(n1)N(C)c1ccccc1C(=O)N2C,inhibition,[1],8.5%
same,IC50,[2],> 50 µM
same,IC50,[3],> 50 µM
same,IC50,[4],> 50 µM
same,inhibition,[5],7.2%
same,inhibition,[6],-0.3%
same,inhibition,[7],4.9%
same,inhibition,[8],2.6%
same,inhibition,[9],1.9%
same,IC50,[10],> 50 µM
same,IC50,[11],39 µM
same,IC50,[12],> 50 µM
